As a reminder, the inhibition is the change of the read-out against control, counted positive when it falls. In general, Ki refers to the dissociation constant of the complex between target and ligand, obtained from inhibition or displacement. Read a high Ki as weaker binding.

Here are results for 16 molecules from ChEMBL document CHEMBL1140384, “Synthesis and structure-activity relationships of suramin-derived P2Y11 receptor antagonists with nanomolar potency” (J Med Chem, 2005).

One experiment addresses P2Y purinoceptor 2 (Homo sapiens, UniProt P41231). The experiment can be described thus: Percent inhibition of agonist-induced calcium mobilization at P2Y purinoceptor 2 recombinantly expressed in human HEK293 cells at 100 uM dose. Format: functional, cell-based. Conditions: in the assay text read “native in” for “recombinantly expressed in”. In outline: (§1)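 Single 100 µM antagonist dose, preincubated 30 min at 37 °C, in a Ca2+ fluorescence assay (Oregon Green 488 BAPTA-1/AM). Agonists: 31.6 nM 2-MeSADP for native P2Y1 and 3.16 µM UTP for native P2Y2, both in HEK293 cells; 1 µM ATPγS for recombinant P2Y11 in 1321N1 cells. Response expressed as % of agonist control; mean ± SEM, n ≥ 3.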
For orientation: Calcium assays in cells follow changes in intracellular calcium, usually with a dye or a luminescent sensor.

The next experiment deals with P2Y purinoceptor 1 (Homo sapiens, UniProt P47900). The experiment can be described thus: Percent inhibition of agonist-induced calcium mobilization at P2Y purinoceptor 1 recombinantly expressed in human HEK293 cells at 100 uM dose. Format: functional, cell-based. Conditions: in the assay text read “native in” for “recombinantly expressed in”. In outline: as §1
Sequence of P2Y purinoceptor 1 (P47900 whole entry): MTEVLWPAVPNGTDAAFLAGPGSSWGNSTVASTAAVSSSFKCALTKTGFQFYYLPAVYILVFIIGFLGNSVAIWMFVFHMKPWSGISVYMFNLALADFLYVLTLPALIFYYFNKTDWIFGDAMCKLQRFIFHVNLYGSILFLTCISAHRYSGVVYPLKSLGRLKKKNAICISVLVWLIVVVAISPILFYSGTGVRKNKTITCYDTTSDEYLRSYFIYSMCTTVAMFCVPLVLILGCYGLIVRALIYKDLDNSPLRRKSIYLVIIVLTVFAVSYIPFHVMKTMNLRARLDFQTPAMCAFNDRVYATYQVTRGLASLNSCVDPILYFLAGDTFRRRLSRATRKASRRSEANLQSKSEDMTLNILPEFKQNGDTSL
Experiment [1] concerns the target T1, P2Y purinoceptor 11 (Homo sapiens) (UniProt Q96G91).
T1 sequence (whole entry): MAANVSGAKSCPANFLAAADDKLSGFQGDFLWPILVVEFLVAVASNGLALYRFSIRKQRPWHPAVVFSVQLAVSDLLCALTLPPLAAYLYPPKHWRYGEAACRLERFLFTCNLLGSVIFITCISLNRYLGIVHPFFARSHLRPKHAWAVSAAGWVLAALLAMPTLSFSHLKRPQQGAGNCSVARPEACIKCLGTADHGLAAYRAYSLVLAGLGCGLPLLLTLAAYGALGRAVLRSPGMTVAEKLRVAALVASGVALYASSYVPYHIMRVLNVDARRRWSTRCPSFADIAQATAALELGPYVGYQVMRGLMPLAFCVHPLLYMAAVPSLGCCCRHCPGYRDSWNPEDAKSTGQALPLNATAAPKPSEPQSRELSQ
Put plainly: Percent inhibition of agonist-induced calcium mobilization at P2Y purinoceptor 11 recombinantly expressed in human 1321N1 astrocytoma cells at 100 uM dose.

The target in experiment [2] is T1, P2Y purinoceptor 11 (Homo sapiens). Put plainly: Relative potency was measured against P2Y purinoceptor 11. Format: functional.
For experiment [3], the target named is T2, P2Y purinoceptor 11 (Homo sapiens, UniProt Q96G91).
T2 sequence (Q96G91 whole entry): T1 sequence (whole entry)
Put plainly: Inhibitory concentration against P2Y purinoceptor 11 expressed in 1321N1 astrocytoma cells; n=3. Format: cell-based. In outline:
(§2)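 Human P2Y11 stably expressed in 1321N1 astrocytoma cells (G418 selection), loaded with Oregon Green 488 BAPTA-1/AM (3 µM, 60 min, 25 °C) in Krebs-HEPES. Compound preincubated 30 min at 37 °C before injection of 1 µM ATPγS. Ca2+ fluorescence read at ex 485/em 520 nm for 30 s. IC50 from concentration-inhibition curves; independent experiments each run in triplicate.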

The target of experiment [4] is T2, P2Y purinoceptor 11. The experiment can be described thus: Inhibitory concentration against P2Y purinoceptor 11 expressed in 1321N1 astrocytoma cells; n=4. Format: cell-based. In outline: as §2
Experiment [5] addresses T2, P2Y purinoceptor 11. Put plainly: Inhibitory concentration against P2Y purinoceptor 11 expressed in 1321N1 astrocytoma cells; n=6. Format: cell-based. In outline: as §2
The target in experiment [6] is T2, P2Y purinoceptor 11. The experiment can be described thus: Inhibitory concentration against P2Y purinoceptor 11 expressed in 1321N1 astrocytoma cells; n=7. Format: cell-based. In outline:
as §2

Sequence of P2Y purinoceptor 2 (P41231 whole entry): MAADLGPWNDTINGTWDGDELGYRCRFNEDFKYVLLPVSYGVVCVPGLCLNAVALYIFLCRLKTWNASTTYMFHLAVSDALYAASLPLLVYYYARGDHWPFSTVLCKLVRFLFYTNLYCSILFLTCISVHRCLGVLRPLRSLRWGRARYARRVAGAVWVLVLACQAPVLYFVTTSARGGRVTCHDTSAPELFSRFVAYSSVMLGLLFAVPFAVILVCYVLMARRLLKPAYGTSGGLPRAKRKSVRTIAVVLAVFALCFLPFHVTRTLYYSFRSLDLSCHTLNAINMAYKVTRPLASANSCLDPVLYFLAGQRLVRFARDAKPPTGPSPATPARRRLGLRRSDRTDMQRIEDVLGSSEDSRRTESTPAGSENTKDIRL

For the molecule `CCc1ccc(C(=O)Nc2ccc(S(=O)(=O)O)c3cc(S(=O)(=O)O)cc(S(=O)(=O)O)c23)cc1NC(=O)Nc1cc(C(=O)Nc2ccc(S(=O)(=O)O)c3cc(S(=O)(=O)O)cc(S(=O)(=O)O)c23)ccc1CC`, the inhibition at P2Y purinoceptor 2 was determined as 20.8%; on P2Y purinoceptor 1 it was 38.4%; in experiment [1], 39.9%.
Consider `Cc1ccc(C(=O)Nc2ccc(S(=O)(=O)O)c3cc(S(=O)(=O)O)cc(S(=O)(=O)O)c23)cc1NC(=O)Nc1cc(C(=O)Nc2ccc(S(=O)(=O)O)c3cc(S(=O)(=O)O)cc(S(=O)(=O)O)c23)ccc1C`, for which the Rel potency in experiment [2] turned out to be 0.6. Further, the inhibition stood at 28.4% on P2Y purinoceptor 2, 0% on P2Y purinoceptor 1 and 86.6% in experiment [1]. This molecule showed a Ki on P2Y purinoceptor 11 [3] of 7.59 µM.
`O=C(Nc1cc(C(=O)Nc2ccc(S(=O)(=O)O)c3cc(S(=O)(=O)O)cc(S(=O)(=O)O)c23)ccc1F)Nc1cc(C(=O)Nc2ccc(S(=O)(=O)O)c3cc(S(=O)(=O)O)cc(S(=O)(=O)O)c23)ccc1F`: the inhibition came to 0% at P2Y purinoceptor 2, 60% at P2Y purinoceptor 1 and 64.7% in experiment [1].
In turn, `COCc1ccc(C(=O)Nc2ccc(S(=O)(=O)O)c3cc(S(=O)(=O)O)cc(S(=O)(=O)O)c23)cc1NC(=O)c1cccc(NC(=O)Nc2cccc(C(=O)Nc3cc(C(=O)Nc4ccc(S(=O)(=O)O)c5cc(S(=O)(=O)O)cc(S(=O)(=O)O)c45)ccc3COC)c2)c1` yielded a Rel potency in experiment [2] of 1.9. Moreover, the inhibition on P2Y purinoceptor 2 worked out at 44.3%; on P2Y purinoceptor 1, 47.5%; in experiment [1] it was 71.6%. Also, the Ki at P2Y purinoceptor 11 [4] is 2.4 µM.
`COCc1ccc(C(=O)Nc2ccc(S(=O)(=O)O)c3cc(S(=O)(=O)O)cc(S(=O)(=O)O)c23)cc1NC(=O)Nc1cc(C(=O)Nc2ccc(S(=O)(=O)O)c3cc(S(=O)(=O)O)cc(S(=O)(=O)O)c23)ccc1COC`: the figures for the inhibition (at P2Y purinoceptor 2; on P2Y purinoceptor 1; in experiment [1]) were 13%, 31.7% and 23.8%, respectively.
Turning to `CC(C)c1ccc(C(=O)Nc2ccc(S(=O)(=O)O)c3cc(S(=O)(=O)O)cc(S(=O)(=O)O)c23)cc1NC(=O)c1cccc(NC(=O)Nc2cccc(C(=O)Nc3cc(C(=O)Nc4ccc(S(=O)(=O)O)c5cc(S(=O)(=O)O)cc(S(=O)(=O)O)c45)ccc3C(C)C)c2)c1`, the Rel potency in experiment [2] amounted to 10. In addition, the inhibition amounted to 31.1% on P2Y purinoceptor 2, 45% at P2Y purinoceptor 1 and 83.1% in experiment [1]. This molecule also had a Ki at P2Y purinoceptor 11 [3] of 0.447 µM.
Turning to `O=C(Nc1cc(C(=O)Nc2ccc(S(=O)(=O)O)c3cc(S(=O)(=O)O)cc(S(=O)(=O)O)c23)ccc1-c1ccccc1)Nc1cc(C(=O)Nc2ccc(S(=O)(=O)O)c3cc(S(=O)(=O)O)cc(S(=O)(=O)O)c23)ccc1-c1ccccc1`, the inhibition at P2Y purinoceptor 2 worked out at 0%; at P2Y purinoceptor 1 it was 34.2%; in experiment [1] it was 35.9%.
Take `Cc1ccc(C(=O)Nc2ccc(S(=O)(=O)O)c3cc(S(=O)(=O)O)cc(S(=O)(=O)O)c23)cc1NC(=O)c1cccc(NC(=O)Nc2cccc(C(=O)Nc3cc(C(=O)Nc4ccc(S(=O)(=O)O)c5cc(S(=O)(=O)O)cc(S(=O)(=O)O)c45)ccc3C)c2)c1` [SURAMIN]: in experiment [2], the Rel potency amounted to 15. The inhibition on P2Y purinoceptor 2 turned out to be 50.5%; at P2Y purinoceptor 1 it was 54.5%; in experiment [1] it was 93.7%. Moreover, the Ki at P2Y purinoceptor 11 [5] is 0.302 µM.
On to `O=C(Nc1cc(C(=O)Nc2ccc(S(=O)(=O)O)c3cc(S(=O)(=O)O)cc(S(=O)(=O)O)c23)ccc1Cl)Nc1cc(C(=O)Nc2ccc(S(=O)(=O)O)c3cc(S(=O)(=O)O)cc(S(=O)(=O)O)c23)ccc1Cl`, for which the inhibition on P2Y purinoceptor 2 came to 0%; at P2Y purinoceptor 1, 57.8%; in experiment [1], 59%.
Take `CCc1ccc(C(=O)Nc2ccc(S(=O)(=O)O)c3cc(S(=O)(=O)O)cc(S(=O)(=O)O)c23)cc1NC(=O)c1cccc(NC(=O)Nc2cccc(C(=O)Nc3cc(C(=O)Nc4ccc(S(=O)(=O)O)c5cc(S(=O)(=O)O)cc(S(=O)(=O)O)c45)ccc3CC)c2)c1`: the Rel potency in experiment [2] worked out at 4.5. Moreover, the figures for the inhibition (at P2Y purinoceptor 2; on P2Y purinoceptor 1; in experiment [1]) were 48.8%, 48.7% and 84.9%, respectively. Also, on P2Y purinoceptor 11 [3], the Ki was 1 µM.
Molecule `O=C(Nc1cccc(C(=O)Nc2cc(C(=O)Nc3ccc(S(=O)(=O)O)c4cc(S(=O)(=O)O)cc(S(=O)(=O)O)c34)ccc2Cl)c1)Nc1cccc(C(=O)Nc2cc(C(=O)Nc3ccc(S(=O)(=O)O)c4cc(S(=O)(=O)O)cc(S(=O)(=O)O)c34)ccc2Cl)c1` yielded a Rel potency in experiment [2] of 42. Moreover, the affinity at P2Y purinoceptor 11 [6], expressed as Ki, was 0.107 µM. For the same molecule, the results for the inhibition (on P2Y purinoceptor 2; on P2Y purinoceptor 1; in experiment [1]) were 55.2%, 40.6% and 93%, respectively.
On to `O=C(Nc1cccc(C(=O)Nc2ccc(S(=O)(=O)O)c3cc(S(=O)(=O)O)cc(S(=O)(=O)O)c23)c1)Nc1cccc(C(=O)Nc2ccc(S(=O)(=O)O)c3cc(S(=O)(=O)O)cc(S(=O)(=O)O)c23)c1`, for which the results for the inhibition (on P2Y purinoceptor 2; at P2Y purinoceptor 1; in experiment [1]) were 24%, 19.7% and 54.2%, respectively.
Take `O=C(Nc1cccc(C(=O)Nc2cc(C(=O)Nc3ccc(S(=O)(=O)O)c4cc(S(=O)(=O)O)cc(S(=O)(=O)O)c34)ccc2-c2ccccc2)c1)Nc1cccc(C(=O)Nc2cc(C(=O)Nc3ccc(S(=O)(=O)O)c4cc(S(=O)(=O)O)cc(S(=O)(=O)O)c34)ccc2-c2ccccc2)c1`: in experiment [2], the Rel potency is 15. Moreover, the inhibition on P2Y purinoceptor 2 was 73.2%; at P2Y purinoceptor 1, 75.1%; in experiment [1], 79.9%. The molecule further had a Ki on P2Y purinoceptor 11 [3] of 0.302 µM.
As to `COc1ccc(C(=O)Nc2ccc(S(=O)(=O)O)c3cc(S(=O)(=O)O)cc(S(=O)(=O)O)c23)cc1NC(=O)Nc1cc(C(=O)Nc2ccc(S(=O)(=O)O)c3cc(S(=O)(=O)O)cc(S(=O)(=O)O)c23)ccc1OC`, the inhibition on P2Y purinoceptor 2 was 53.6%; at P2Y purinoceptor 1 it was 40%; in experiment [1] it was 11.2%.
`COc1ccc(C(=O)Nc2ccc(S(=O)(=O)O)c3cc(S(=O)(=O)O)cc(S(=O)(=O)O)c23)cc1NC(=O)c1cccc(NC(=O)Nc2cccc(C(=O)Nc3cc(C(=O)Nc4ccc(S(=O)(=O)O)c5cc(S(=O)(=O)O)cc(S(=O)(=O)O)c45)ccc3OC)c2)c1`: the Rel potency in experiment [2] came out at 59. At P2Y purinoceptor 11 [6], this molecule showed a Ki of 0.0759 µM. Also, the inhibition at P2Y purinoceptor 2 was determined as 44.9%; on P2Y purinoceptor 1 it was 23.2%; in experiment [1] it was 92.2%.
Consider `CC(C)c1ccc(C(=O)Nc2ccc(S(=O)(=O)O)c3cc(S(=O)(=O)O)cc(S(=O)(=O)O)c23)cc1NC(=O)Nc1cc(C(=O)Nc2ccc(S(=O)(=O)O)c3cc(S(=O)(=O)O)cc(S(=O)(=O)O)c23)ccc1C(C)C`, for which the results for the inhibition (on P2Y purinoceptor 2; on P2Y purinoceptor 1; in experiment [1]) were 14.2%, 28.7% and 23.2%, respectively.
